The subject of assay [1] is Canis familiaris. Put plainly: Tissue concentration in dog blood 0.5 hr after iv administration. In kind it is functional, Canis lupus familiaris. The essentials:
(§1)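 Dogs given ³H tracer (92–100 μCi) as iv cephalic-vein bolus in 2.0 mL sterile acetate buffer pH 4.5; 1–3 dogs per time point. Killed 30 min (or 24 h) later by iv pentobarbital; duplicate tissue samples oxidized and liquid-scintillation counted with background and efficiency correction. Expressed as % kg dose/g; ratio = left ventricle to blood.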

Assay [2] relates to Canis familiaris. Put plainly: Tissue concentration in dog blood 24 hr after iv administration. In kind it is functional, Canis lupus familiaris. The method in brief: (§2)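 Dogs (one to three per time point) received bolus cephalic vein injection of 92–100 μCi ³H tracer in 2.0 mL sterile acetate buffer pH 4.5; sacrificed 30 min or 24 h later by iv sodium pentobarbital. Duplicate organ samples oxidized and liquid-scintillation counted with background/efficiency correction; % kg dose/g ± SEM; heart ratio uses left ventricle/blood.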

Assay [3] deals with Canis familiaris. The assay can be described thus: Tissue concentration in dog heart 0.5 hr after iv administration. In kind it is functional, Canis lupus familiaris. The essentials: as §2
Assay [4] relates to Canis familiaris. Put plainly: Tissue concentration in dog heart 24 hr after iv administration. In kind it is functional, Canis lupus familiaris. The method in brief:
as §2

For assay [5], the system named is Canis familiaris. Put plainly: (§3) Tissue concentration in dog left ventricle to blood ratio 0.5 hr after iv administration. It is filed as functional, Canis lupus familiaris. The essentials: as §2
Assay [6] relates to Canis familiaris. Put plainly: Tissue concentration in dog liver 0.5 hr after iv administration. It is filed as functional, Canis lupus familiaris. The essentials: as §1
For assay [7], the system named is Canis familiaris. The assay can be described thus: Tissue concentration in dog liver 24 hr after iv administration. It is filed as functional, Canis lupus familiaris. The method in brief:
as §2

In assay [8] the test system is Canis familiaris. The assay can be described thus: Tissue concentration in dog lung 0.5 hr after iv administration. In kind it is functional, Canis lupus familiaris. The method in brief:
as §2

In assay [9] the test system is Canis familiaris. The assay can be described thus: Tissue concentration in dog lung 24 hr after iv administration. In kind it is functional, Canis lupus familiaris. The method in brief:
as §2

Assay [10] relates to Canis familiaris. The assay can be described thus: Tissue concentration in dog spleen 0.5 hr after iv administration. In kind it is functional, Canis lupus familiaris. The method in brief: as §2
Assay [11] relates to Canis familiaris. Put plainly: Tissue concentration in dog spleen 24 hr after iv administration. In kind it is functional, Canis lupus familiaris. The method in brief: as §2
Assay [12] concerns Canis familiaris. The assay can be described thus: Tissue concentration in dog left ventricle to blood ratio 24 hr after iv administration. In kind it is functional, Canis lupus familiaris. The essentials: as §2
Assay [13] deals with Rattus norvegicus. Put plainly: Neuronal selectivity expressed as Concentration in spleen after iv administration in rat, pretreated with 6-hydroxydopamine (control = 1.88+/-0.25). It is filed as functional, organism-based.
Assay [14] has as its system Rattus norvegicus. The assay can be described thus: Neuronal selectivity expressed as Concentration in blood after iv administration in rat, pretreated with 6-hydroxydopamine (control = 0.062+/-0.012). It is filed as functional, organism-based.
The subject of assay [15] is Rattus norvegicus. The assay can be described thus: Neuronal selectivity expressed as Concentration in left atrium after iv administration in rat, pretreated with 6-hydroxydopamine (control = 5.26+/-0.43). It is filed as functional, organism-based. As to conditions: Cardiac atrium.
Assay [16] deals with Rattus norvegicus. Put plainly: Neuronal selectivity expressed as Concentration in left ventricle after iv administration in rat, pretreated with 6-hydroxydopamine (control = 5.38+/-0.39). It is filed as functional, organism-based. As to conditions: Heart left ventricle.
Assay [17] relates to Rattus norvegicus. Put plainly: Neuronal selectivity expressed as Concentration in right atrium after iv administration in rat, pretreated with 6-hydroxydopamine (control = 5.19+/-0.14). In kind it is functional, organism-based. The note with it: Cardiac atrium.
Assay [18] concerns Rattus norvegicus. Put plainly: Neuronal selectivity expressed as Concentration in right ventricle after iv administration in rat, pretreated with 6-hydroxydopamine (control = 6.10+/-0.45). As to conditions: Heart right ventricle. In kind it is functional, organism-based.
For assay [19], the species on record is Rattus norvegicus. Put plainly: Percente change in thallium-201 concentration in left atrium of sympathectomized rat, pretreated with 6-hydroxydopamine. In kind it is functional, Cardiac atrium. The essentials: (§4)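 Female Sprague-Dawley rats (200–300 g) given 6-hydroxydopamine HBr 100 mg/kg ip, freshly made in saline, 5 days before tracer; controls got vehicle. Thallium-201 (23–28 μCi) iv via femoral vein; decapitated 90 min later; tissue radioactivity counted; N = 6. Value is % change in treated versus control tissue concentration.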

For assay [20], the species on record is Rattus norvegicus. The assay can be described thus: Percent change in thallium-201 concentration in left ventricle of sympathectomized rat, pretreated with 6-hydroxydopamine. It is filed as functional, Heart left ventricle. The essentials:
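Blood-perfusion check in rats under same 6-hydroxydopamine protocol (100 mg/kg ip, 5 days before tracer): thallium-201 23–28 μCi iv via femoral vein, decapitation 90 min later, N = 6; percent change in tissue radioactivity of treated versus control rats.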

Assay [21] is filed under the species Rattus norvegicus. The assay can be described thus: Percent change in thallium-201 concentration in right atrium of sympathectomized rat, pretreated with 6-hydroxydopamine. In kind it is functional, Cardiac atrium. The method in brief: as §4
The species entered for assay [22] is Rattus norvegicus. Put plainly: Percent change in thallium-201 concentration in spleen of sympathectomized rat, pretreated with 6-hydroxydopamine. In kind it is functional.
Assay [23] is filed under the species Rattus norvegicus. Put plainly: Percent change in [3H]metaraminol concentration in blood of sympathectomized rat, pretreated with 6-hydroxydopamine.
Assay [24] is filed under the species Rattus norvegicus. Put plainly: Percent change in [3H]metaraminol concentration in right ventricle of sympathectomized rat, pretreated with 6-hydroxydopamine.
Assay [25] concerns Canis familiaris. Described as §3. In kind it is functional, Canis lupus familiaris. The essentials:
as §1
The source holds these as a separate data set.

For assay [26], the species on record is Rattus norvegicus. The assay can be described thus: Percentage change in thallium-201 in right ventricle of sympathectomized rat, pretreated with 6-hydroxydopamine. In kind it is functional, Heart right ventricle. The essentials:
as §4

The species entered for assay [27] is Rattus norvegicus. Put plainly: Percentage change in thallium-201 in spleen of sympathectomized rat, pretreated with 6-hydroxydopamine. It is filed as functional. The method in brief: as §4
Assay [28] is filed under the species Rattus norvegicus. The assay can be described thus: Percentage change in thallium-201 in blood of sympathectomized rat, pretreated with 6-hydroxydopamine. In kind it is functional. The method in brief:
as §4

For assay [29], the species on record is Rattus norvegicus. The assay can be described thus: Percentage change in thallium-201 in left ventricle of sympathectomized rat, pretreated with 6-hydroxydopamine. In kind it is functional, Heart left ventricle. The method in brief:
as §4

Consider `C[C@H](N)[C@H](O)c1cccc(O)c1` (stereo in doubt; form 1) [METARAMINOL], for which the “[3H] concentration” value in assay [1] is 0.03 % kg dose g-1; in assay [2], 0.008 % kg dose g-1; in assay [3] it was 0.55 % kg dose g-1; in [4], 0.59 % kg dose g-1; in [5], 18; in [6], 0.42 % kg dose g-1. Also, the “[3H] concentration” value in [7] was determined as 0.13 % kg dose g-1; in assay [8], 0.2 % kg dose g-1; in [9], 0.03 % kg dose g-1; in assay [10], 0.81 % kg dose g-1; in [11], 0.5 % kg dose g-1; in [12] it was 74.
`C[C@H](N)[C@H](O)c1cccc(O)c1` (stereo in doubt; form 2): the Concentration was determined as 0.46 % dose g-1 in assay [13]; 0.158 % dose g-1 in [14]; 0.75 % dose g-1 in assay [15]; 1.05 % dose g-1 in [16]; 0.86 % dose g-1 in assay [17]; 1.32 % dose g-1 in assay [18].
For the compound `C[C@H](N)[C@H](O)c1cccc(O)c1` (stereo in doubt; form 2) [METARAMINOL], the “[3H] concentration” value in assay [2] was found to be 0.009 % kg dose g-1; in assay [3] it was 0.72 % kg dose g-1; in assay [4] it was 0.51 % kg dose g-1; in assay [5], 24; in [7], 0.17 % kg dose g-1; in [8], 0.13 % kg dose g-1. For the same compound, the “[3H] concentration” value in assay [9] turned out to be 0.05 % kg dose g-1; in [10], 0.88 % kg dose g-1; in assay [11] it was 0.73 % kg dose g-1; in assay [12], 57. Besides, the Change is -86% in [19]; -86% in [20]; -83% in assay [21]; -76% in [22]; 155% in assay [23]; -80% in [24].
Consider `[3H][C@](O)(CN)c1ccc(O)c(O)c1` [[3H]NOREPINEPHRINE], for which the “[3H] concentration” value in [1] was determined as 0.04 % kg dose g-1; in assay [2], 0.017 % kg dose g-1; in [3], 0.74 % kg dose g-1; in [4], 0.16 % kg dose g-1; in assay [25] it was 19; in assay [6], 0.27 % kg dose g-1. For the same compound, the “[3H] concentration” value is 0.09 % kg dose g-1 in assay [7]; 0.18 % kg dose g-1 in [8]; 0.03 % kg dose g-1 in assay [9]; 0.81 % kg dose g-1 in assay [10]; 0.52 % kg dose g-1 in [11]; 9 in [12]. The Change in [26] is -92%; in [27], -71%; in assay [28], -20%; in assay [29], -85%; in assay [19] it was -92%; in assay [21], -94%.

Source of the values: ChEMBL document CHEMBL1124727, “Neuronal mapping of the heart with 6-[18F]fluorometaraminol” (1990).
